KCNK3 block = human KCNK3 channel inhibition, primary screen; AID 602410; O14649; B-score at 10 µM; CHO-KCNK3 thallium flux, FluxOR fluorescence; stronger effect = lower value; 0.84% of 340,000 active;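 active means B-score under library mean minus 4 SD, starting fluorescence ratio at most library mean plus 5 SD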;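 further: more negative B-score means stronger inhibition of thallium flux through KCNK3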
KCNQ1 pot = human KCNQ1 channel potentiation or activation; P51787; 0.35% of 310,000 active; B-score at 10 µM; AID 2648; CHO-K1 KCNQ1, thallium flux FluxOR fluorescence; stronger effect = higher value;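 active means fluorescence ratio B-score, a plate-corrected score, at least three library SD, with initial intensity B-score within 5 SD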
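assay system = KCNQ1-transfected CHO-K1 cells | medium = assay buffer with matched DMSO | probe or stimulus = depolarizing K+/Tl+ stimulus, K2SO4 and Tl2SO4 each 12.5 mM in 5x stock | dosing = single dose | incubation = dye 90 min, compound 20 min, room temperature | detection = kinetic FluxOR fluorescence, 10 s baseline plus 110 s post-stimulus | evaluation = ratio B score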
hERG rescue = shields human hERG channel from block by proarrhythmic agents; 0.51% of 310,000 active; Q12809; activation (rescue from dofetilide block), less the hit threshold, % at 10 µM; CHO-hERG, FluxOR thallium flux, dofetilide IC70 present;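 active means activation above the mean of controls blocked by dofetilide plus 5 SD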;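 further: thallium influx through hERG after potassium depolarization seen as dye fluorescence rise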
KCNQ1 block = blocks the human KCNQ1 potassium channel; P51787; CHO-K1 KCNQ1, FluxOR thallium flux fluorescence; stronger effect = higher value; B-score at 10 µM; 1.3% of 310,000 active; AID 2642;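 active means compounds whose thallium flux B-score, printed positive for inhibition, exceeds three library SD while starting fluorescence stays within three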;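 further: channel opened by potassium depolarization with thallium stimulus after 20 min compound exposure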
KCNK9 block = human KCNK9 channel inhibition; Q9NPC2; B-score at 10 µM; HEK293 KCNK9, FluxOR thallium flux fluorescence; stronger effect = lower value; 1.2% of 310,000 active;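 active means ratio B-score over 3 SD below the library mean, with starting fluorescence within 5 SD of its mean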;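 further: negative B-score means less thallium flux so channel inhibition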
KCNK3 confirm = human KCNK3 channel inhibition, confirmation assay. CHO-KCNK3 thallium flux, FluxOR fluorescence; 0% buffer, 100% carvedilol maximal block. shares compounds with KCNK3 block. 99% of 2,400 active. AID 651638. ratio percent of control, % at 10 µM;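 active means ratio percent of control, averaged over triplicates, above buffer control mean plus 5 SD, cut at about 64% in these data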;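 further: ratio is the fluorescence rise from min to max over baseline after thallium stimulus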
KCNK3 uninduced = KCNK3 inhibitor counter-screen hit in non-induced cells | shares compounds with KCNK3 block | non-induced KCNK3 parental cells, FluxOR thallium flux; stronger effect = lower value | thallium flux ratio (lower = more inhibition) at 10 µM | 40% of 2,400 active;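 active means thallium flux ratio, averaged over three wells, more than 5 SD below the buffer control mean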;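 further: host cells are CHO cells without KCNK3 induction; ratio is peak minus trough fluorescence over baseline then normalized to buffer controls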
An asterisk follows results filed as active; i = inactive; · = no result given. Hits are enriched below; roughly 3.1% of the tested compounds scored in any of these assays.

SMILES | KCNK3 block | KCNQ1 pot | hERG rescue | KCNQ1 block | KCNK9 block | KCNK3 confirm | KCNK3 uninduced
O=C(N/N=C\c1ccc(Cl)cc1Cl)c1sccc1-n1cccc1 | -9.4* | i | -2 | i | i | 93* | i
CN(C)S(=O)(=O)c1cccc(C(=O)Nc2ccccc2)c1 | i | i | -2 | i | i | · | ·
C[C@H](CO)N1C[C@H](C)[C@@H](CN(C)CC2CCCCC2)Oc2ccc(NC(=O)CCN3CCOCC3)cc2C1=O | i | · | · | · | · | · | ·
CCc1cccc(CC)c1N(COC)C(=O)Cn1ccccc1=N | i | i | -12 | i | i | · | ·
CCCOC(=O)c1ccc(NC(=O)CSC2=Nc3ccccc3C3CC=NN23)cc1 (stereo not given) | -9* | i | -12 | i | -7* | 110* | i
Cn1c(=O)c(NC2CCCCC2)c2c3c(cccc31)C(=O)c1ccccc1-2 | i | · | · | · | · | · | ·
COc1ccc(Cl)cc1NC(=O)C1Cc2cc(S(=O)(=O)N3CCCC3)ccc2N1C(C)=O (stereo not given) | -9.4* | i | -11 | i | i | 102* | i
COc1cc(/C=C(\C#N)c2nc3ccccc3[nH]2)cc(OC)c1O | -16* | i | -16 | i | i | 0 | i
CNC1(C)[C@H]2CC[C@H](C2)C1(C)C (stereo not given in full) | i | · | · | · | · | · | ·
CCc1ccc(NC(=O)NC2CCCCCCC2)cc1 | -9.4* | i | -7 | i | i | 125* | 0.12*
O=C(COc1ccc(Br)cc1)N1CCc2ccccc2C1 | i | i | -12 | i | i | · | ·
O=C(COC(=O)c1cc(Br)ccc1O)Nc1cc(S(=O)(=O)N2CCCC2)ccc1Cl | -9.5* | i | -21 | i | -6.6* | 96* | i
CCC/C(O)=C1\C(=O)CCCC1=NCCc1ccc(OCC)c(OCC)c1 | -9.2* | i | -13 | i | i | 117* | i
Cc1cccc(C)c1OCc1cc(C(=O)N2CCCC2c2nonc2C)no1 (stereo not given) | -9.4* | i | -8 | i | i | 108* | i
C(#Cc1c(-c2ccsc2)sc2ccccc12)c1ccsc1 | i | · | · | · | · | · | ·
O=C(NC1CCN(Cc2ccccc2)CC1)c1cccc(S(=O)(=O)Nc2cc(C(F)(F)F)ccc2Cl)c1 | i | i | -18 | i | i | · | ·
COc1ccc(S(=O)(=O)Oc2ccc3cccc(N)c3c2)cc1 | -9.1* | i | -9 | i | i | 101* | i
Cc1ccc(CC(=O)c2ccc(Cl)cc2)cc1 | i | i | -7 | i | i | · | ·
CN(CC(=O)Nc1cccc(S(=O)(=O)N2CCCC2)c1)CC(=O)Nc1ccc(Cl)c(C(F)(F)F)c1 | -11* | i | -14 | i | i | 128* | 0.14*
NN=C1c2ccccc2C(=O)C1C(=O)C(c1ccccc1)c1ccccc1 (stereo not given) | -14* | · | · | · | · | 138* | 0.097*
CCCCNC(=S)N1CCN(C(c2ccccc2)c2ccccc2)CC1 | -11* | i | -28 | i | -6.8* | 93* | 0.11*
Cc1ccc(NC2CCCCC2NS(=O)(=O)c2ccccc2)c(C)c1 (stereo not given) | i | i | -5 | i | i | · | ·
C(=NN=C(NN=Cc1cccs1)NN=Cc1cccs1)c1cccs1 | -15* | · | · | · | · | 123* | i
CCOC(=O)[C@@H]1CSCCS(=O)(=O)N1Cc1ccccc1Br | i | · | · | · | · | · | ·
N#Cc1c(N2CCCCC2)nc(N)c2c(N)nc3c(c12)CC(c1ccccc1)O3 (stereo not given) | -9.5* | i | -8 | i | i | 119* | 0.15*
O=C(NC1CCSc2ccccc21)c1cccc(S(=O)(=O)N2CCOCC2)c1 (stereo not given) | i | i | -15 | i | i | · | ·
COc1cc(/C=C(\C#N)c2nc3ccccc3n2C)cc(OC)c1O | -9.4* | i | -18 | 7* | i | 118* | 0.15*
O=C1C=C(c2cccc(Br)c2)C[C@@H](c2ccc(Cl)cc2)C1 | i | · | · | · | · | · | ·
